Test results published in ChEMBL document CHEMBL1127405, “Synthesis and antitumor evaluation of bis[(pivaloyloxy)methyl] 2'-deoxy-5-fluorouridine 5'-monophosphate (FdUMP): a strategy to introduce nucleotides into cells” (J Med Chem, 1994).

Experiments:
Mus musculus [1] = assay: The compound was tested for increase in life span for mice implanted intraperitoneally with P-388/0 Leukemia cell line at 30 mg/kg; type: functional; conditions: P388, ip, route intraperitoneal
Procedure, shortened: (§1)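 Male BDF1 mice, six per group, implanted ip with 1×10^6 P-388/0 or P-388/FU cells on day 0. Dosed ip daily for 5 days from 24 h post-implant, in saline or Emulphor 620 vehicle. Mice observed until death. %ILS = (T/C − 1)×100, from median survival of treated mice (T) versus saline-treated controls (C).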

Mus musculus [2] = assay: The compound was tested for change in weight for mice implanted intraperitoneally with P-388/FU Leukemia cell line at 30 mg/kg; type: functional; conditions: route intraperitoneal
Procedure, shortened: (§2)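 Male BDF1 mice (six per group, average 22 g) given 1×10^6 P-388 cells ip on day 0. Drug dosed ip once daily for 5 consecutive days, starting 24 h after implantation, in 0.9% saline or, where insoluble, Emulphor 620. Percentage body-weight change recorded per dose group.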

Mus musculus [3] = assay: The compound was tested for change in weight for mice implanted intraperitoneally with P-388/FU Leukemia cell line at 20 mg/kg; type: functional; conditions: route intraperitoneal; procedure, shortened: as §2
Mus musculus [4] = assay: The compound was tested for mean survival time for 15 mice implanted Intraperitoneally with P-388/0 Leukemia cell line at 20 mg/kg; type: functional; conditions: route intraperitoneal
Procedure, shortened: (§3)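 P-388/0 or P-388/FU cells (1×10^6) implanted ip into male BDF1 mice on day 0. Dosing was ip, daily for 5 consecutive days beginning 24 h later, in saline or Emulphor 620 vehicle. Six mice per treated group. Animals followed to death and median survival time recorded in days. The control group had 15 mice.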

Mus musculus [5] = assay: The compound was tested for change in weight for mice implanted intraperitoneally with P-388/FU Leukemia cell line at 40 mg/kg; type: functional; conditions: route intraperitoneal; procedure, shortened: as §2
Mus musculus [6] = assay: The compound was tested for mean survival time for 15 mice implanted Intraperitoneally with P-388/FU Leukemia cell line at 30 mg/kg; type: functional; conditions: route intraperitoneal; procedure, shortened: as §3
Mus musculus [7] = assay: The compound was tested for increase in life span for mice implanted intraperitoneally with P-388/FU Leukemia cell line at 40 mg/kg; type: functional; conditions: P388, ip, route intraperitoneal; procedure, shortened: as §1
Mus musculus [8] = assay: The compound was tested for mean survival time for 15 mice implanted Intraperitoneally with P-388/FU Leukemia cell line at 40 mg/kg; type: functional; conditions: route intraperitoneal; procedure, shortened: as §3
Mus musculus [9] = assay: The compound was tested for increase in life span for mice implanted intraperitoneally with P-388/FU Leukemia cell line at 20 mg/kg; type: functional; conditions: P388, ip, route intraperitoneal; procedure, shortened: as §1
Mus musculus [10] = assay: The compound was tested for change in weight for mice implanted intraperitoneally with P-388/0 Leukemia cell line at 30 mg/kg; type: functional; conditions: route intraperitoneal; procedure, shortened: as §2
Mus musculus [11] = assay: The compound was tested for increase in life span for mice implanted intraperitoneally with P-388/0 Leukemia cell line at 20 mg/kg; type: functional; conditions: P388, ip, route intraperitoneal; procedure, shortened: as §1
Mus musculus [12] = assay: The compound was tested for mean survival time for 15 mice implanted Intraperitoneally with P-388/0 Leukemia cell line at 30 mg/kg; type: functional; conditions: route intraperitoneal; procedure, shortened: as §3
Mus musculus [13] = assay: The compound was tested for change in weight for mice implanted intraperitoneally with P-388/0 Leukemia cell line at 20 mg/kg; type: functional; conditions: route intraperitoneal; procedure, shortened: as §2
Mus musculus [14] = assay: The compound was tested for increase in life span for mice implanted intraperitoneally with P-388/FU Leukemia cell line at 30 mg/kg; type: functional; conditions: P388, ip, route intraperitoneal; procedure, shortened: as §1
Mus musculus [15] = assay: The compound was tested for mean survival time for 15 mice implanted Intraperitoneally with P-388/FU Leukemia cell line at 20 mg/kg; type: functional; conditions: route intraperitoneal; procedure, shortened: as §3
Mus musculus [16] = assay: The compound was tested for mean survival time for 15 mice implanted Intraperitoneally with P-388/FU Leukemia cell line at 335 mg/kg; type: functional; conditions: route intraperitoneal; procedure, shortened: as §3
Mus musculus [17] = assay: The compound was tested for increase in life span for mice implanted intraperitoneally with P-388/FU Leukemia cell line at 335 mg/kg; type: functional; conditions: P388, ip, route intraperitoneal; procedure, shortened: as §1
Mus musculus [18] = assay: The compound was tested for increase in life span for mice implanted intraperitoneally with P-388/FU Leukemia cell line at 149 mg/kg; type: functional; conditions: P388, ip, route intraperitoneal; procedure, shortened: as §1
[19] = The compound was tested for half life in aqueous media in 0.05 M NaOH, at pH 11.7; type: ADME; conditions: aqueous 0.05 M NaOH
Procedure, shortened: (§4)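 A 10^-3 M aqueous stock was diluted into each buffer to a final 10^-4 M and stirred at room temperature. Aliquots were taken at intervals (typically 2–100 h) and parent drug was quantified by reverse-phase C-18 HPLC with UV detection at 268 nm. Half-lives are the average of triplicate determinations.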

Mus musculus [20] = assay: The compound was tested for mean survival time for 15 mice implanted Intraperitoneally with P-388/FU Leukemia cell line at 223 mg/kg; type: functional; conditions: route intraperitoneal; procedure, shortened: as §3
Mus musculus [21] = assay: The compound was tested for mean survival time for 15 mice implanted Intraperitoneally with P-388/0 Leukemia cell line at 335 mg/kg; type: functional; conditions: route intraperitoneal; procedure, shortened: as §3
CHO [22] = assay: The minimun drug concentration that gives rise to colonies containing fewer than 50 cells after incubation at 37 degree C against chinese hamster ovary cells 20 fold resistant to fluoroudine; type: functional, cell-based; conditions: Cricetulus griseus
Procedure, shortened: (§5)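 About 200 cells per dish were grown as clones in drug at 0, 0.5, 1.5, 5, 10, 50 or 100 μM for 7 d at 37 °C in humidified CO2. Colonies were fixed with 10% formaldehyde and stained with 0.1% crystal violet. The value is the lowest tested concentration giving colonies of fewer than 50 cells.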

[23] = The compound was tested for half life in aqueous media in 0.05 M sodium acetate buffer, at pH 4.0; type: ADME; procedure, shortened: as §4
Mus musculus [24] = assay: The compound was tested for increase in life span for mice implanted intraperitoneally with P-388/0 Leukemia cell line at 149 mg/kg; type: functional; conditions: P388, ip, route intraperitoneal; procedure, shortened: as §1
Mus musculus [25] = assay: The compound was tested for increase in life span for mice implanted intraperitoneally with P-388/0 Leukemia cell line at 223 mg/kg; type: functional; conditions: P388, ip, route intraperitoneal; procedure, shortened: as §1
Mus musculus [26] = assay: The compound was tested for change in weight for mice implanted intraperitoneally with P-388/0 Leukemia cell line at 223 mg/kg; type: functional; conditions: route intraperitoneal
Procedure, shortened: (§6)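 Male BDF1 mice inoculated ip on day 0 with 1 × 10^6 leukemia cells (six mice per group, average weight 22 g). Dosing ip once daily for 5 consecutive days starting 24 h after implantation. Fluoropyrimidine references in 0.9% saline; prodrugs formulated with Emulphor 620; vehicle controls 0.2 mL. Percent body weight change recorded per group.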

Mus musculus [27] = assay: The compound was tested for change in weight for mice implanted intraperitoneally with P-388/0 Leukemia cell line at 335 mg/kg; type: functional; conditions: route intraperitoneal; procedure, shortened: as §6
Mus musculus [28] = assay: The compound was tested for change in weight for mice implanted intraperitoneally with P-388/0 Leukemia cell line at 149 mg/kg; type: functional; conditions: route intraperitoneal; procedure, shortened: as §6
[29] = The compound was tested for half life in aqueous media in 0.05 M NaOH, at 12.6; type: ADME; conditions: aqueous 0.05 M NaOH, pH 12.6; procedure, shortened: as §4
[30] = The compound was tested for half life in aqueous media in 0.05 M potassium phosphate buffer, at pH 7.4; type: ADME; procedure, shortened: as §4
[31] = The compound was tested for half life in aqueous media in 0.05 M Tris-HCl buffer, at pH 9.0; type: ADME; procedure, shortened: as §4
Mus musculus [32] = assay: The compound was tested for mean survival time for 15 mice implanted Intraperitoneally with P-388/0 Leukemia cell line at 149 mg/kg; type: functional; conditions: route intraperitoneal; procedure, shortened: as §3
CHO [33] = assay: The minimun drug concentration that gives rise to colonies containing fewer than 50 cells after incubation at 37 degree C against chinese hamster ovary cells; type: functional, cell-based; conditions: Cricetulus griseus; procedure, shortened: as §5
Mus musculus [34] = assay: The compound was tested for increase in life span for mice implanted intraperitoneally with P-388/FU Leukemia cell line at 223 mg/kg; type: functional; conditions: P388, ip, route intraperitoneal; procedure, shortened: as §1
Mus musculus [35] = assay: The compound was tested for mean survival time for 15 mice implanted Intraperitoneally with P-388/0 Leukemia cell line at 223 mg/kg; type: functional; conditions: route intraperitoneal; procedure, shortened: as §3
Mus musculus [36] = assay: The compound was tested for change in weight for mice implanted intraperitoneally with P-388/FU Leukemia cell line at 335 mg/kg; type: functional; conditions: route intraperitoneal; procedure, shortened: as §6
[37] = The compound was tested for half life in aqueous media in 0.20 M HCl/KCl solution, at pH 1.0; type: ADME; procedure, shortened: as §4
Mus musculus [38] = assay: The compound was tested for mean survival time for 15 mice implanted Intraperitoneally with P-388/FU Leukemia cell line at 149 mg/kg; type: functional; conditions: route intraperitoneal; procedure, shortened: as §3
Mus musculus [39] = assay: The compound was tested for change in weight for mice implanted intraperitoneally with P-388/FU Leukemia cell line at 149 mg/kg; type: functional; conditions: route intraperitoneal; procedure, shortened: as §6
Mus musculus [40] = assay: The compound was tested for change in weight for mice implanted intraperitoneally with P-388/FU Leukemia cell line at 223 mg/kg; type: functional; conditions: route intraperitoneal; procedure, shortened: as §6
Mus musculus [41] = assay: The compound was tested for increase in life span for mice implanted intraperitoneally with P-388/0 Leukemia cell line at 335 mg/kg; type: functional; conditions: P388, ip, route intraperitoneal; procedure, shortened: as §1

Question: With `O=c1[nH]cc(F)c(=O)[nH]1` [FLUOROURACIL] as the compound, how does the ILS at 30 mg/kg (Mus musculus [1]) read?
Answer: 55%

Question: And the Weight change (Mus musculus [2])?
Answer: -15%

Question: And the Weight change (Mus musculus [3])?
Answer: -6%

Question: And the MST (Mus musculus [4])?
Answer: 16 days

Question: What about the Weight change (Mus musculus [5]) of the same compound?
Answer: -18%

Question: And the MST (Mus musculus [6])?
Answer: 9 days

Question: And the ILS at 40 mg/kg (Mus musculus [7])?
Answer: -18%

Question: What about the MST (Mus musculus [8]) of the same compound?
Answer: 9 days

Question: What about the ILS at 20 mg/kg (Mus musculus [9]) of the same compound?
Answer: -9%

Question: What about the Weight change (Mus musculus [10]) of the same compound?
Answer: -15%

Question: And the ILS at 20 mg/kg (Mus musculus [11])?
Answer: 45%

Question: What about the MST (Mus musculus [12]) of the same compound?
Answer: 17 days

Question: And the Weight change (Mus musculus [13])?
Answer: -5%

Question: What about the ILS at 30 mg/kg (Mus musculus [14]) of the same compound?
Answer: -18%

Question: What about the MST (Mus musculus [15]) of the same compound?
Answer: 10 days

Question: With `CC(C)(C)C(=O)OCOP(=O)(OCOC(=O)C(C)(C)C)OC[C@H]1O[C@@H](n2cc(F)c(=O)[nH]c2=O)C[C@@H]1O` as the compound, how does the MST (Mus musculus [16]) read?
Answer: 18 days

Question: And the ILS at 335 mg/kg (Mus musculus [17])?
Answer: 64%

Question: And the ILS at 149 mg/kg (Mus musculus [18])?
Answer: 55%

Question: What about the half-life [19] of the same compound?
Answer: 0.37 h

Question: And the MST (Mus musculus [20])?
Answer: 18 days

Question: What about the MST (Mus musculus [21]) of the same compound?
Answer: 19 days

Question: And the IC50 (CHO [22])?
Answer: 5 µM

Question: What about the half-life [23] of the same compound?
Answer: 172 h

Question: And the ILS at 149 mg/kg (Mus musculus [24])?
Answer: 36%

Question: And the ILS at 223 mg/kg (Mus musculus [25])?
Answer: 45%

Question: And the Weight change (Mus musculus [26])?
Answer: -11%

Question: What about the Weight change (Mus musculus [27]) of the same compound?
Answer: -12%

Question: What about the Weight change (Mus musculus [28]) of the same compound?
Answer: 3%

Question: And the half-life [29]?
Answer: 1.8 min

Question: And the half-life [30]?
Answer: 40.2 h

Question: And the half-life [31]?
Answer: 21.6 h

Question: What about the MST (Mus musculus [32]) of the same compound?
Answer: 15 days

Question: What about the IC50 (CHO [33]) of the same compound?
Answer: 5 µM

Question: And the ILS at 223 mg/kg (Mus musculus [34])?
Answer: 64%

Question: What about the MST (Mus musculus [35]) of the same compound?
Answer: 16 days

Question: And the Weight change (Mus musculus [36])?
Answer: -13%

Question: And the half-life [37]?
Answer: 142 h

Question: And the MST (Mus musculus [38])?
Answer: 17 days

Question: And the Weight change (Mus musculus [39])?
Answer: -9%

Question: What about the Weight change (Mus musculus [40]) of the same compound?
Answer: -12%

Question: And the ILS at 335 mg/kg (Mus musculus [41])?
Answer: 73%
